Reference: ChEMBL document CHEMBL5705899 (Biochem J, 2014)
Activity calls are given as the source filed them. No cut-off for these calls is given here.

What was measured:
[1] = molecular target: Phosphatidylinositol 4-phosphate 3-kinase C2 domain-containing subunit alpha (Homo sapiens, UniProt O00443); assay: Inhibition of human PIK3C2A using PIP2/PS as substrate by ADP-Glo assay
[2] = molecular target: Mitogen-activated protein kinase 13 (Homo sapiens) (UniProt O15264); assay: Inhibition of recombinant human GST-tagged P38delta (1 to 365 residues) expressed in Escherichia coli assessed as remaining activity at 1 uM using MBP as substrate incubated for 30 mins in presence of [gamma-33P]ATP by filter binding method relative to control
[3] = molecular target: Death-associated protein kinase 1 (Homo sapiens) (UniProt P53355); assay: Inhibition of recombinant human N-terminal GST-tagged DAPK1 (1 to 363 residues) expressed in Escherichia coli assessed as remaining activity at 1 uM using KKLNRTLSFAEPG as substrate incubated for 30 mins in presence of [gamma-33P]ATP by filter binding method relative to control
[4] = molecular target: Cyclin-dependent kinase 1/cyclin B1 (Homo sapiens) (UniProt P06493+P14635); assay: Inhibition of human CDK1/CycB1 at 1 uM using RBER-CHKtide as substrate in presence of 33P-ATP by ProQinase assay; assay type: protein-complex assay
Chain of Cyclin-dependent kinase 1/cyclin B1 (Homo sapiens) (P06493 whole entry, looked up, the tested form may be a part): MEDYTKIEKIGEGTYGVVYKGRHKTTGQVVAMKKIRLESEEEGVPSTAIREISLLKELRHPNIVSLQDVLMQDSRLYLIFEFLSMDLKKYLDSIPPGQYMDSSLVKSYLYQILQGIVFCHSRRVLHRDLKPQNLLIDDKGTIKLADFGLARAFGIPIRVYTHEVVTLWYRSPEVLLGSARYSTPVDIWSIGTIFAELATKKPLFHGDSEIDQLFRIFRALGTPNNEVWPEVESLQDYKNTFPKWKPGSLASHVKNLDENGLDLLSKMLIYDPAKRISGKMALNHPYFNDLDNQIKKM
Chain of Cyclin-dependent kinase 1/cyclin B1 (Homo sapiens) (P14635 whole entry, looked up, the tested form may be a part): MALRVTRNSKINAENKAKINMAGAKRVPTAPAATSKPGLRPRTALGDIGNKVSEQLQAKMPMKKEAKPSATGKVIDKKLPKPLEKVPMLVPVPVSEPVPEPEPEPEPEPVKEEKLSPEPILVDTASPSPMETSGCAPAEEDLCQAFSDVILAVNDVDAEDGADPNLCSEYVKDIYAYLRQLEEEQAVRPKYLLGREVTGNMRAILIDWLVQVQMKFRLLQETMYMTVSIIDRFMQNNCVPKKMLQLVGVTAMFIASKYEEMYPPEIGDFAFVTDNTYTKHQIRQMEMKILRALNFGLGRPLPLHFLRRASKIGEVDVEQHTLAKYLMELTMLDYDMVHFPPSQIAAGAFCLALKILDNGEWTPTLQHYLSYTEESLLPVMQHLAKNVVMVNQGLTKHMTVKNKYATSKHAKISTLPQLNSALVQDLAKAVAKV

[5] = molecular target: Receptor tyrosine-protein kinase erbB-4 (Homo sapiens) (UniProt Q15303); assay: Inhibition of recombinant human N-terminal His6-tagged HER4 (706 to 991 residues) expressed in baculovirus infected Sf21 cells assessed as remaining activity at 1 uM using Poly (Glu,Tyr) as substrate incubated for 30 mins in presence of [gamma-33P]ATP by filter binding method relative to control
[6] = molecular target: Serine/threonine-protein kinase D1 (Homo sapiens) (UniProt Q15139); assay: (§1) Inhibition of recombinant human N-terminal His6-tagged PKD1 (2 to 912 residues) expressed in baculovirus infected Sf21 cells assessed as remaining activity at 1 uM using KKLNRTLSVA as substrate incubated for 30 mins in presence of [gamma-33P]ATP by filter binding method relative to control
Chain of Serine/threonine-protein kinase D1 (Homo sapiens) (Q15139 whole entry, the tested form may be a part): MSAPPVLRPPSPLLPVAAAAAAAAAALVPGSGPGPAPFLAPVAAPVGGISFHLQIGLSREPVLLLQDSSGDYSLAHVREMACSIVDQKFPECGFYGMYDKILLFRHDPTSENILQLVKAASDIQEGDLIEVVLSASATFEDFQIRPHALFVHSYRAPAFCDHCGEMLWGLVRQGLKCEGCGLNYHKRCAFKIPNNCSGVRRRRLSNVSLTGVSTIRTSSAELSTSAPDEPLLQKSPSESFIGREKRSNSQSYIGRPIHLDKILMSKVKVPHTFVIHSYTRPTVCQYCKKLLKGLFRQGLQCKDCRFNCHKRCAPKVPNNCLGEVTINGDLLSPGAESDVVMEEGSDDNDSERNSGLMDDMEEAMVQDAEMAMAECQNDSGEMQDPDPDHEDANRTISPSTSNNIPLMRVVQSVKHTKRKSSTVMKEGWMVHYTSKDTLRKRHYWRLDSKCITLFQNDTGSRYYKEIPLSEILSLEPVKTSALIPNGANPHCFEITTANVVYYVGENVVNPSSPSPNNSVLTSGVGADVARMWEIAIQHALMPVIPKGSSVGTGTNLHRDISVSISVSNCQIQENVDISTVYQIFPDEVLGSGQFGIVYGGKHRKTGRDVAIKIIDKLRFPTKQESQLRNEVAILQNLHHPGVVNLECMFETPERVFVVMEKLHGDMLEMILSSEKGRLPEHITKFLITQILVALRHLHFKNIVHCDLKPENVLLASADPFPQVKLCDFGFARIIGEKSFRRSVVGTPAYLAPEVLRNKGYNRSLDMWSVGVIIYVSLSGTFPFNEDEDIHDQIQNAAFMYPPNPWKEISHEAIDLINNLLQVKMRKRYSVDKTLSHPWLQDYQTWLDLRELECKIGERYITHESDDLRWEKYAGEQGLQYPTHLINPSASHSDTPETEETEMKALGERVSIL

[7] = system: Dual specificity mitogen-activated protein kinase kinase 6 (Homo sapiens), P52564 [S207D,T211D]; assay: Inhibition of human MKK6 S207D/T211D double mutant at 1 uM using p38-alpha KA as substrate in presence of 33P-ATP by ProQinase assay
[8] = molecular target: cGMP-dependent protein kinase 1 (Homo sapiens) (UniProt Q13976); assay: Inhibition of human PRKG1 at 1 uM using 3xChocktide-PKC as substrate in presence of 33P-ATP by ProQinase assay
[9] = molecular target: Ribosomal protein S6 kinase alpha-2 (Homo sapiens) (UniProt Q15349); assay: Inhibition of human RPS6KA2 at 1 uM using bio-4xCHKT as substrate in presence of 33P-ATP by ProQinase assay
U2OS = assay: Inhibition of PI3K in human U2OS cells expressing FLAG-tagged SGK3 assessed as reduction in NDRG1 phosphorylation at T346 residues at 0.01 to 1 uM 1 hr by immunoblot analysis; assay type: cell-based; details: dose 0.01-1 µM
Method in brief: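 Flp-In T-REx U2OS cells were grown in McCoy medium with 10% FBS. Expression of C-terminally FLAG-tagged full-length SGK3 was induced with 0.01 mg/ml doxycycline for 24 h. Cells were treated with inhibitor for 1 h and lysed in phosphatase-inhibitor buffer. Lysates were cleared at 16000 g for 10 min at 4°C, protein was measured by Bradford, and phosphorylation was read by immunoblot with ECL detection.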

[10] = molecular target: Serine/threonine-protein kinase WNK1 (Homo sapiens) (UniProt Q9H4A3); assay: Inhibition of human WNK1 at 1 uM using 3xChocktide-PKC as substrate in presence of 33P-ATP by ProQinase assay
[11] = molecular target: Serine/threonine-protein kinase D1 (Homo sapiens) (UniProt Q15139); assay: Inhibition of human PKCmu at 1 uM using RBER-CHKtide as substrate in presence of 33P-ATP by ProQinase assay
[12] = molecular target: Insulin receptor-related protein (Homo sapiens) (UniProt P14616); assay: Inhibition of human INSRR at 1 uM using poly(Ala,Glu,Lys,Tyr) as substrate in presence of 33P-ATP by ProQinase assay
Chain of Insulin receptor-related protein (Homo sapiens) (P14616 27-742 limits assumed): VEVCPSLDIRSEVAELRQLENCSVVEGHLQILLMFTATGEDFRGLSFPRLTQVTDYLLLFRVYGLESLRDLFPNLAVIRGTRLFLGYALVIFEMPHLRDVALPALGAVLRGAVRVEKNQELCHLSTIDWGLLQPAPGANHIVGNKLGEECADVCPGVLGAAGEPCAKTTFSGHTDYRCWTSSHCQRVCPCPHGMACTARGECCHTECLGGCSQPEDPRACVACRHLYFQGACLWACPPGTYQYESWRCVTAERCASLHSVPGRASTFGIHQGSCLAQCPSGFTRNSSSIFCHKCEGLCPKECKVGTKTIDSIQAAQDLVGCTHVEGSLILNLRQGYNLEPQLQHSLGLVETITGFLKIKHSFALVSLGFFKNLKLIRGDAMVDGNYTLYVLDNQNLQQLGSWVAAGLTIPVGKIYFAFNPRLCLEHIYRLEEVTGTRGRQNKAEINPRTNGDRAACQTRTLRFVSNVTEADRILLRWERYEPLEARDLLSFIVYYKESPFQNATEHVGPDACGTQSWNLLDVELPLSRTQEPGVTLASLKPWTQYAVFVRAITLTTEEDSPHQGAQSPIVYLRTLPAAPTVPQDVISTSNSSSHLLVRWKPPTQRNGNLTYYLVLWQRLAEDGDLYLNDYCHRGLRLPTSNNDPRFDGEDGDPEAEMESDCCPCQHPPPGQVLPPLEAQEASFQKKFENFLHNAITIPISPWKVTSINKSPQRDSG
Chain of Insulin receptor-related protein (Homo sapiens) (P14616 747-1297 limits assumed): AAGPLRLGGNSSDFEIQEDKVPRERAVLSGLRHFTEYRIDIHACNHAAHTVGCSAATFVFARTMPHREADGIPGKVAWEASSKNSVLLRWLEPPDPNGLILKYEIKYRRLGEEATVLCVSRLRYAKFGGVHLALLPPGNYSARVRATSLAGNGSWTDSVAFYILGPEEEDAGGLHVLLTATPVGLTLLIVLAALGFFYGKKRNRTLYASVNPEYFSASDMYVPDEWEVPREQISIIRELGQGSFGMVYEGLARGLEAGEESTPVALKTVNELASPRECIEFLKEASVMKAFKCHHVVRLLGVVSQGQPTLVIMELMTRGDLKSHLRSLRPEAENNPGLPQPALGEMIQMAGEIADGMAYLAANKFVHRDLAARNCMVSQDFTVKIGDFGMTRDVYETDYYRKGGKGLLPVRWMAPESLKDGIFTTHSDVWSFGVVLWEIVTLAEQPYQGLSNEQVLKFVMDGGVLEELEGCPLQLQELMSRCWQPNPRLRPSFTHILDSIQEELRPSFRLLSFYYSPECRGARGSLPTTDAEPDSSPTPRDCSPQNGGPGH

[13] = molecular target: CDK4/Cyclin D3 (Homo sapiens) (UniProt P11802+P30281); assay: Inhibition of human CDK4/CycD3 at 1 uM using RBER-CHKtide as substrate in presence of 33P-ATP by ProQinase assay; assay type: protein-complex assay
[14] = molecular target: Mitogen-activated protein kinase kinase kinase kinase 5 (Homo sapiens) (UniProt Q9Y4K4); assay: Inhibition of MAP4K5 (unknown origin) assessed as remaining activity at 1 uM relative to control
Chain of Mitogen-activated protein kinase kinase kinase kinase 5 (Homo sapiens) (Q9Y4K4 whole entry, looked up): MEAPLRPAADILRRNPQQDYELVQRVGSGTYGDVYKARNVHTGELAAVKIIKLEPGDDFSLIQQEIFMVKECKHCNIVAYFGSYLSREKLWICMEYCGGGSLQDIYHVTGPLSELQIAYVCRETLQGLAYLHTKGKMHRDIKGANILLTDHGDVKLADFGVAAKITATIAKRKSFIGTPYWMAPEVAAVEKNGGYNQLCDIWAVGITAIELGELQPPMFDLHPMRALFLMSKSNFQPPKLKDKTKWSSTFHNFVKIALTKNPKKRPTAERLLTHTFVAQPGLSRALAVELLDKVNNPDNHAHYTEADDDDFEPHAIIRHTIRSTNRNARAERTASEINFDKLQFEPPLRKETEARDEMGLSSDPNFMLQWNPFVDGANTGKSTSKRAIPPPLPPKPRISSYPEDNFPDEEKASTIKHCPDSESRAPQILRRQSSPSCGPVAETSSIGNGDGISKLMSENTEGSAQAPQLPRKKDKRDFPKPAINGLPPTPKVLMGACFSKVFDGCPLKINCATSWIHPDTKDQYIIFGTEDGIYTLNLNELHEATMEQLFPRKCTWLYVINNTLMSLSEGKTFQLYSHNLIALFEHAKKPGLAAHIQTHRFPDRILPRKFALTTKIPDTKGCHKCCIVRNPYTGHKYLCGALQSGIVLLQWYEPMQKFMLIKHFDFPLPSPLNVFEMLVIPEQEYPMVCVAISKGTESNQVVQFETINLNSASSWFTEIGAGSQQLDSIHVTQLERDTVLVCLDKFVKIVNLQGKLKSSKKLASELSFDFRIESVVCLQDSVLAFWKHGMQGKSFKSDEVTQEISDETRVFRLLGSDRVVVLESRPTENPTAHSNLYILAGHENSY
Method in brief: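 Dundee panel of 140 protein kinases, tested at a single 1 μM concentration. Each assay was run in triplicate. Remaining activity is expressed relative to a control reaction without inhibitor, as mean ± S.D. Conditions for each kinase were those of the screening centre.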

[15] = molecular target: Platelet-derived growth factor receptor alpha (Homo sapiens) (UniProt P16234); assay: Inhibition of recombinant human PDGFRalpha (551 to […] residues) expressed in baculovirus infected Sf21 cells assessed as remaining activity at 1 uM using KKKKEEIYFFFG as substrate incubated for 30 mins in presence of [gamma-33P]ATP by filter binding method relative to control
[16] = molecular target: Serine/threonine-protein kinase Sgk2 (Homo sapiens) (UniProt Q9HBY8); assay: Inhibition of human SGK2 at 1 uM using RBER-GSK3 as substrate in presence of 33P-ATP by ProQinase assay
[17] = molecular target: Fibroblast growth factor receptor 1 (Homo sapiens) (UniProt P11362); assay: Inhibition of human FGFR1 at 1 uM using polyEy as substrate in presence of 33P-ATP by ProQinase assay
Chain of Fibroblast growth factor receptor 1 (Homo sapiens) (P11362 22-822 limits assumed): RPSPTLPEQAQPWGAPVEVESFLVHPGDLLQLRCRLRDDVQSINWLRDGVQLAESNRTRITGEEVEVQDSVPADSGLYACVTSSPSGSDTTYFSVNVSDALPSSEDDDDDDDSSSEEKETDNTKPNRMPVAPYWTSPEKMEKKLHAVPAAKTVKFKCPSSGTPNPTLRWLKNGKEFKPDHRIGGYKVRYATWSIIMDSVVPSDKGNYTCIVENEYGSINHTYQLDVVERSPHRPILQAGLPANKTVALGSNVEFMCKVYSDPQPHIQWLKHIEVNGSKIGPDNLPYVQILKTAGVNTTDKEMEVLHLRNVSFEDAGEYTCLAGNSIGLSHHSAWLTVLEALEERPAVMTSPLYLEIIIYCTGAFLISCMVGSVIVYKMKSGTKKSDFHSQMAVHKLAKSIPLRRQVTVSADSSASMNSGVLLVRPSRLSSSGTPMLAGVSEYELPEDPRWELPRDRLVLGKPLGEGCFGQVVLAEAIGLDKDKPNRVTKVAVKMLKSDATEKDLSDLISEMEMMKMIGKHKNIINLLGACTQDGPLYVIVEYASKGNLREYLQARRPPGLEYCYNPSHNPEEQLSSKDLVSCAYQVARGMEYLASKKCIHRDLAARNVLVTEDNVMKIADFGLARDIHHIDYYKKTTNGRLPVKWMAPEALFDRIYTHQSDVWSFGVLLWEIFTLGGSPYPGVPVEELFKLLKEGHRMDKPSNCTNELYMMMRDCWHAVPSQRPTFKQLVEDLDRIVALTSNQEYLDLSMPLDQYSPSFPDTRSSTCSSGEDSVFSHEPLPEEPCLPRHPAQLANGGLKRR

[18] = molecular target: Tyrosine-protein kinase Mer (Homo sapiens) (UniProt Q12866); assay: Inhibition of human MERTK at 1 uM using polyEY as substrate in presence of 33P-ATP by ProQinase assay
[19] = molecular target: LKB1-STRAD-MO25 complex (Homo sapiens) (UniProt Q15831+Q7RTN6+Q9Y376); assay: as §1, with “LKB1 (1” for “PKD1 (2”, “433 residues)/MO25 (1 to 341 residues)/STRAD (1 to 431” for “912”, “LSNLYHQGKFLQTFCGSPLYRRR” for “KKLNRTLSVA”
[20] = molecular target: MAP kinase-activated protein kinase 3 (Homo sapiens) (UniProt Q16644); assay: Inhibition of human MAPKAPK3 at 1 uM using bio-4xCHKT as substrate in presence of 33P-ATP by ProQinase assay
Chain of MAP kinase-activated protein kinase 3 (Homo sapiens) (Q16644 whole entry, looked up): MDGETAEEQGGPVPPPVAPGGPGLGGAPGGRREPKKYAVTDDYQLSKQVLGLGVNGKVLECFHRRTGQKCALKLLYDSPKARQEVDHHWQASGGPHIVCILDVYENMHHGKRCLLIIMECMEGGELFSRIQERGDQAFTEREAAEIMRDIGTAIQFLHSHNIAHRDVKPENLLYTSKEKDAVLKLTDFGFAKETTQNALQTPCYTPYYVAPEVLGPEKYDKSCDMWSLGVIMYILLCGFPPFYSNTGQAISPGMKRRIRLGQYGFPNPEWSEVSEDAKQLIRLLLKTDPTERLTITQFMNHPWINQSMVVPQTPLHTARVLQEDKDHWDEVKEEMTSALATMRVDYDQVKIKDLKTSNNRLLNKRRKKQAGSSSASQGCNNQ

[21] = molecular target: Dual serine/threonine and tyrosine protein kinase (Homo sapiens) (UniProt Q6XUX3); assay: Inhibition of human RIPK5 at 1 uM using RBER-CHKtide as substrate in presence of 33P-ATP by ProQinase assay
[22] = molecular target: Phosphatidylinositol 4-kinase beta (Homo sapiens, UniProt Q9UBF8); assay: Inhibition of recombinant human N-terminal His6-tagged PIK4Cbeta (1 to 801 residues) expressed in baculovirus expression system at 1 uM using […] as substrate incubated for 45 mins by ADP-Glo assay

Structure (SMILES): CC(C)(O)CNc1ncc(-c2ccnc(Nc3ccnc(Cl)c3)n2)c(CC2CC2)n1
- IC50 [1]: > 10 µM
- Activity [2]: 111%
- Activity [3]: 96%
- inhibition [4]: inactive
- Activity [5]: 101%
- Activity [6]: 115%
- inhibition [7]: inactive
- inhibition [8]: inactive
- inhibition [9]: inactive
- inhibition (U2OS): Active
- inhibition [10]: inactive
- inhibition [11]: inactive
- inhibition [12]: inactive
- inhibition [13]: inactive
- Activity [14]: 105%
- Activity [15]: 121%
- inhibition [16]: inactive
- inhibition [17]: inactive
- inhibition [18]: inactive
- Activity [19]: 106%
- inhibition [20]: inactive
- inhibition [21]: inactive
- inhibition [22]: inactive
